Reference: ChEMBL document CHEMBL3091285, “Cytotoxic compounds from invasive giant salvinia (Salvinia molesta) against human tumor cells” (Bioorg Med Chem Lett, 2013)

Experiments:
HL-60 = assay: Cytotoxicity against human HL60 cells assessed as growth inhibition by WST-8 assay; format: functional
[1] = Cytotoxicity against human MRC5 cells assessed as growth inhibition by WST-8 assay; format: cell-based
[2] = Cytotoxicity against human BxPC3 cells assessed as growth inhibition by WST-8 assay; format: functional; conditions: BXPC-3
[3] = Cytotoxicity against human PANC1 cells assessed as growth inhibition by WST-8 assay; format: functional; conditions: PANC-1
A549 = assay: Cytotoxicity against human A549 cells assessed as growth inhibition by WST-8 assay; format: functional
PC-3 = assay: Cytotoxicity against human PC3 cells assessed as growth inhibition by WST-8 assay; format: functional
MDA-MB-231 = assay: Cytotoxicity against human MDA-MB-231 cells assessed as growth inhibition by WST-8 assay; format: functional
PANC-1 = assay: Antiproliferative activity against human PANC1 cells after 12 to 48 hrs by CCK-8 assay; format: functional, cell-based
Outline: (§1)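 Pancreatic cancer cells (PANC-1, BxPC-3) exposed to test compound at 0 (control), 5, 10, 20, 40, 60, 80 or 100 uM, with concentration levels differing between compounds. Proliferation followed over incubation time, with viable cell number (x1,000) plotted against hours to assess dose-dependent suppression.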

BXPC-3 = assay: Antiproliferative activity against human BxPC3 cells after 12 to 48 hrs by CCK-8 assay; format: functional, cell-based; outline: as §1

| SMILES | GI50 (HL-60) [µM] | GI50 [1] [µM] | GI50 [2] [µM] | GI50 [3] [µM] | GI50 (A549) [µM] | GI50 (PC-3) [µM] | GI50 (MDA-MB-231) [µM] | inhibition (PANC-1) | inhibition (BXPC-3) |
| --- | --- | --- | --- | --- | --- | --- | --- | --- | --- |
| CC(C)c1cc2c(cc1O)[C@@]1(C)CCCC(C)(C)[C@@H]1C=C2 | 66.5 | 59.2 | 37.5 | 46.7 | 53.8 | 58.1 |  |  |  |
| CC(C)C1=Cc2ccc3c(c2C(=O)C1=O)C(=O)CCC3(C)C | 23.3 | 20.4 | 20.5 | 32.1 | 24.9 | 19 |  |  |  |
| CC(C)C1=C(O)C(=O)C2=C(C=C[C@H]3C(C)(C)CCC[C@]23C)C1=O | 30 | 40.2 | 41.7 | 51.3 | 48 | 46.3 |  |  |  |
| CC(C)c1cc2c(c(O)c1O)[C@@]1(C)CCCC(C)(C)C1=C(O)C2=O [14-DEOXYCOLEON U] | 13.3 | 24.8 | 37.3 | 22.6 | 9.1 | 8.39 | > 100 |  |  |
| CC(C)c1cc2c(cc1O)[C@@]1(C)CCCC(C)(C)[C@@H]1C[C@H]2CC1=CCC(O)(C(C)C)CC1 (some centres not stated) | 48.1 | 58.4 | 87.3 | 60.4 | 62.9 | 54.2 | 75 | Dose-dependent effect | Dose-dependent effect |
| CC(C)c1ccc2c3c(ccc2c1)C(C)(C)CCC3 | > 100 | > 100 | > 100 | > 100 | > 100 | > 100 |  |  |  |
| CC(C)c1cc(C=O)c([C@@]2(C)CCCC(C)(C)[C@@H]2C=O)cc1O |  |  |  |  | 93.8 |  |  |  |  |
| CC(C)c1cc2c(cc1O)[C@@]1(C)CCCC(C)(C)[C@@H]1CC2 [FERRUGINOL] | 27.3 | 40 | 21.1 | 41.1 | 30.7 | 56.5 |  |  |  |
| CC(C)c1cc2c(cc1O)[C@@]1(C)CCCC(C)(C)C1=C(O)C2=O | 11.5 | 20 | 25 | 23.1 | 11.1 | 13.2 |  | Dose-dependent effect | Dose-dependent effect |
| CC(C)c1cc2c(c(O)c1O)[C@@]1(C)CCCC(C)(C)[C@@H]1CC2=O [DEMETHYLCRYPTOJAPONOL] | 35.3 | 40.2 | 45 | 43.1 | 35 | 41 |  |  |  |
| CC(C)c1cc2c(cc1O)[C@@]1(C)CCCC(C)(C)[C@@H]1CC2=O [SUGIOL] | 68.6 | > 100 | 36.1 | 87.9 | 79.8 | > 100 |  |  |  |
| CC(C)C1=C(O)C(=O)C2=C(CC[C@H]3C(C)(C)CCC[C@]23C)C1=O [ROYLEANONE] | 36.3 | 45.7 | 51 | 52.6 | 30.1 | 27.1 |  |  |  |
| CC(C)c1cc2c(cc1O)[C@@]1(C)CCCC(C)(C)C1=CC2=O | 92.8 |  | > 100 | > 100 | 84.5 | > 100 |  |  |  |
| CC(C)c1cc2c(cc1O)[C@@]1(C)CCCC(C)(C)[C@@H]1CC2O (some centres not stated) | 75.2 | 70.5 | 74.7 | 78.2 | 75.1 | 85.6 |  |  |  |
| COc1cc2c(cc1C(C)C)C(=O)C(O)=C1C(C)(C)CCC[C@@]12C |  |  |  |  | 21.2 |  |  |  |  |
| CO[C@H]1c2cc(C(C)C)c(O)c(O)c2[C@@]23CCCC(C)(C)[C@@H]2[C@@H]1OC3=O |  |  |  |  | 86.5 |  |  |  |  |
| CC(C)c1cc2ccc3c(c2cc1O)CCCC3(C)C | 50 | 55.4 | 36.4 | 37.5 | 42.2 | 43.6 |  |  |  |
